Assays:
Mus musculus [1] = experiment: Protective activity in LmnaH222P/H222P mouse model of cardiomyopathy assessed as mean survival days at 6 mg/kg, po administered 6 days per week via gavage starting from 10 weeks of age continued up to mouse death (reference value: 202 day); assay type: functional, Heart
Mus musculus [2] = experiment: Toxicity in LmnaH222P/H222P mouse model of cardiomyopathy assessed as serum amylase activity at 3 mg/kg/day, po administered 6 days per week via gavage starting from 14 weeks of age up to 20 weeks of age (reference value: 1102 +/- 53.63 U/L); assay type: organism-based, Heart; conditions: in vivo
Mus musculus [3] = experiment: Hepatotoxicity in LmnaH222P/H222P mouse model of cardiomyopathy assessed as inflammation at 3 to 6 mg/kg/day, po administered 6 days per week via gavage starting from 14 weeks of age up to 20 weeks of age by hematoxylin and eosin staining based assay; assay type: toxicity, organism-based; conditions: in vivo
Summary of the method: (§1)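 Liver, kidney and spleen from male Lmna H222P/H222P mice given vehicle or 3 or 6 mg/kg/day by gavage 6 days/week from 14 to 20 weeks. Tissues were fixed in 4% formaldehyde for 48 h, paraffin-embedded, sectioned at 5 μm and stained with hematoxylin and eosin. Findings were recorded for each individual sample.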

Mus musculus [4] = experiment: Toxicity in LmnaH222P/H222P mouse model of cardiomyopathy assessed as serum alkaline phosphatase activity at 3 mg/kg/day, po administered 6 days per week via gavage starting from 14 weeks of age up to 20 weeks of age (reference value: 91.5 +/- 6.99 U/L); assay type: organism-based, Heart; conditions: in vivo
Mus musculus [5] = experiment: Toxicity in LmnaH222P/H222P mouse model of cardiomyopathy assessed as serum alkaline phosphatase activity at 6 mg/kg/day, po administered 6 days per week via gavage starting from 14 weeks of age up to 20 weeks of age (reference value: 91.5 +/- 6.99 U/L); assay type: organism-based, Heart; conditions: in vivo
Mus musculus [6] = experiment: Nephrotoxicity in LmnaH222P/H222P mouse model of cardiomyopathy assessed as glomeruli abnormalities at 3 to 6 mg/kg/day, po administered 6 days per week via gavage starting from 14 weeks of age up to 20 weeks of age by hematoxylin and eosin staining based assay; assay type: toxicity, organism-based; conditions: in vivo; summary of the method: as §1
Mus musculus [7] = experiment: Toxicity in LmnaH222P/H222P mouse model of cardiomyopathy assessed as appearance of hemosiderin-laden macrophages in spleen at 3 to 6 mg/kg/day, po administered 6 days per week via gavage starting from 14 weeks of age up to 20 weeks of age by hematoxylin and eosin staining based assay; assay type: organism-based; conditions: in vivo; summary of the method: as §1
[8] = Effect on body mass in LmnaH222P/H222P mouse model of cardiomyopathy at 6 mg/kg/day, po administered 6 days per week via gavage starting from 14 weeks of age up to 20 weeks of age (reference value: 23.19 +/- 0.43); assay type: ADME, organism-based, Heart; conditions: in vivo
Mus musculus [9] = experiment: Nephrotoxicity in LmnaH222P/H222P mouse model of cardiomyopathy assessed as interstitial nephritis at 3 to 6 mg/kg/day, po administered 6 days per week via gavage starting from 14 weeks of age up to 20 weeks of age by hematoxylin and eosin staining based assay; assay type: toxicity, organism-based; conditions: in vivo; summary of the method: as §1
Mus musculus [10] = experiment: Toxicity in LmnaH222P/H222P mouse model of cardiomyopathy assessed as blood urea nitrogen level at 3 mg/kg/day, po administered 6 days per week via gavage starting from 14 weeks of age up to 20 weeks of age (reference value: 17.98 +/- 0.94 mg/dl); assay type: organism-based, Heart; conditions: in vivo
[11] = biological target: Dual specificity mitogen-activated protein kinase kinase; MEK1/2 (Homo sapiens, UniProt P36507+Q02750); experiment: Inhibition of MEK1/2 in human HT-29 cells assessed as reduction in cell proliferation after 72 hrs by CellTiter-Glo assay; assay type: cell-based
Summary of the method: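 HT-29 cells were plated at 2,000/well in DMEM or RPMI with 10% FBS and left overnight at 37°C, 5% CO2. Medium was replaced with compound at 3-fold dilutions from 3.3 µM to 4.5 nM. After 72 h, viability was read by CellTiter-Glo luminescence and IC50 calculated.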

Mus musculus [12] = experiment: Toxicity in LmnaH222P/H222P mouse model of cardiomyopathy assessed as total bilirubin content in serum at 3 mg/kg/day, po administered 6 days per week via gavage starting from 14 weeks of age up to 20 weeks of age (reference value: 0.36 +/- 0.02 mg/L); assay type: organism-based, Heart; conditions: in vivo
Mus musculus [13] = experiment: Toxicity in LmnaH222P/H222P mouse model of cardiomyopathy assessed as blood urea nitrogen level at 6 mg/kg/day, po administered 6 days per week via gavage starting from 14 weeks of age up to 20 weeks of age (reference value: 17.98 +/- 0.94 mg/dl); assay type: organism-based, Heart; conditions: in vivo
Mus musculus [14] = experiment: Hepatotoxicity in LmnaH222P/H222P mouse model of cardiomyopathy assessed as hepatocyte necrosis at 3 to 6 mg/kg/day, po administered 6 days per week via gavage starting from 14 weeks of age up to 20 weeks of age by hematoxylin and eosin staining based assay; assay type: toxicity, organism-based; conditions: hepatocytes; summary of the method: as §1
Mus musculus [15] = experiment: Toxicity in LmnaH222P/H222P mouse model of cardiomyopathy assessed as serum creatinine level at 6 mg/kg/day, po administered 6 days per week via gavage starting from 14 weeks of age up to 20 weeks of age (reference value: 0.45 +/- 0.01 mg/dl); assay type: organism-based, Heart; conditions: in vivo
Mus musculus [16] = experiment: Toxicity in LmnaH222P/H222P mouse model of cardiomyopathy assessed as serum alanine aminotransferase activity at 6 mg/kg/day, po administered 6 days per week via gavage starting from 14 weeks of age up to 20 weeks of age (reference value: 56 +/- 10.55 U/L); assay type: organism-based, Heart; conditions: in vivo
Mus musculus [17] = experiment: Toxicity in LmnaH222P/H222P mouse model of cardiomyopathy assessed as ratio of blood urea nitrogen to serum creatinine at 3 mg/kg/day, po administered 6 days per week via gavage starting from 14 weeks of age up to 20 weeks of age (reference value: 20.14 +/- 1.25); assay type: organism-based, Heart; conditions: in vivo
Mus musculus [18] = experiment: Toxicity in LmnaH222P/H222P mouse model of cardiomyopathy assessed as ratio of blood urea nitrogen to serum creatinine at 6 mg/kg/day, po administered 6 days per week via gavage starting from 14 weeks of age up to 20 weeks of age (reference value: 20.14 +/- 1.25); assay type: organism-based, Heart; conditions: in vivo
Mus musculus [19] = experiment: Toxicity in LmnaH222P/H222P mouse model of cardiomyopathy assessed as serum creatinine level at 3 mg/kg/day, po administered 6 days per week via gavage starting from 14 weeks of age up to 20 weeks of age (reference value: 0.45 +/- 0.01 mg/dl); assay type: organism-based, Heart; conditions: in vivo
Mus musculus [20] = experiment: Hepatotoxicity in LmnaH222P/H222P mouse model of cardiomyopathy assessed as cholestasis at 3 to 6 mg/kg/day, po administered 6 days per week via gavage starting from 14 weeks of age up to 20 weeks of age by hematoxylin and eosin staining based assay; assay type: toxicity, organism-based; conditions: in vivo; summary of the method: as §1
Mus musculus [21] = experiment: Toxicity in LmnaH222P/H222P mouse model of cardiomyopathy assessed as serum amylase activity at 6 mg/kg/day, po administered 6 days per week via gavage starting from 14 weeks of age up to 20 weeks of age (reference value: 1102 +/- 53.63 U/L); assay type: organism-based, Heart; conditions: in vivo
[22] = Effect on body mass in LmnaH222P/H222P mouse model of cardiomyopathy at 3 mg/kg/day, po administered 6 days per week via gavage starting from 14 weeks of age up to 20 weeks of age (reference value: 23.19 +/- 0.43); assay type: ADME, organism-based, Heart; conditions: in vivo
Mus musculus [23] = experiment: Protective activity in LmnaH222P/H222P mouse model of cardiomyopathy assessed as mean survival days at 3 mg/kg, po administered 6 days per week via gavage starting from 10 weeks of age continued up to mouse death (reference value: 202 day); assay type: functional, Heart
Mus musculus [24] = experiment: Toxicity in LmnaH222P/H222P mouse model of cardiomyopathy assessed as serum alanine aminotransferase activity at 3 mg/kg/day, po administered 6 days per week via gavage starting from 14 weeks of age up to 20 weeks of age (reference value: 56 +/- 10.55 U/L); assay type: organism-based, Heart; conditions: in vivo
Mus musculus [25] = experiment: Toxicity in LmnaH222P/H222P mouse model of cardiomyopathy assessed as total bilirubin content in serum at 6 mg/kg/day, po administered 6 days per week via gavage starting from 14 weeks of age up to 20 weeks of age (reference value: 0.36 +/- 0.02 mg/L); assay type: organism-based, Heart; conditions: in vivo

In the case of `O=S1(=O)Nc2c(cc(F)c(F)c2Nc2ccc(I)cc2F)OCC(O)C(O)CC12CC2` (single isomer, unassigned; form 1), the MSD (Mus musculus [1]) is reported as 225 days, the Activity (Mus musculus [2]) is reported as 1372 U/L and the Activity (Mus musculus [3]) is reported as “Non-Toxic”. For the same molecule, the Activity (Mus musculus [4]) was 104.5 U/L, the Activity (Mus musculus [5]) was 113 U/L and the Activity (Mus musculus [6]) was “Non-Toxic”. For the same molecule, the Activity (Mus musculus [7]) was “Non-Toxic”, the Activity [8] was 22.93 and the Activity (Mus musculus [9]) was “Non-Toxic”. For the same molecule, the Activity (Mus musculus [10]) was 18.04 mg/dL, the IC50 [11] was 16 nM and the Activity (Mus musculus [12]) was 0.32 mg/L. For the same molecule, the Activity (Mus musculus [13]) was 19.12 mg/dL, the Activity (Mus musculus [14]) was “Non-Toxic” and the Activity (Mus musculus [15]) was 0.46 mg/dL. The Activity (Mus musculus [16]) was 69.6 U/L, the Ratio (Mus musculus [17]) was 19.66 and the Ratio (Mus musculus [18]) was 20.77. The Activity (Mus musculus [19]) was 0.46 mg/dL, the Activity (Mus musculus [20]) was “Non-Toxic” and the Activity (Mus musculus [21]) was 1086 U/L. For the same molecule, the Activity [22] was 24.06, the MSD (Mus musculus [23]) was 225 days and the Activity (Mus musculus [24]) was 69.6 U/L. For the same molecule, the Activity (Mus musculus [25]) was 0.37 mg/L.
